{"source": "paper PMC6445238", "about": "(Drug Design, Development and Therapy, 2019)", "key": {"[1]": {"assay": "SAD study, safety and tolerability", "type": "in vivo, human", "conditions": "for Abdominal discomfort, number of subjects (%) / Cough, number of subjects (%) / Eye swelling, number of subjects (%) / Face injury, number of subjects (%) / Headache, number of subjects (%) / Hot flush, number of subjects (%) / Hyperbilirubinemia, number of subjects (%) / Hypoesthesia, number of subjects (%) / Influenza, number of subjects (%) / Pain in extremity, number of subjects (%) / Proteinuria, number of subjects (%) / Subjects with any TEAEs, number of subjects (%) / Syncope, number of subjects (%): N=6", "in_short": "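SAD cohorts were 6 active and 2 placebo healthy males given a single oral dose, with 2 sentinel subjects dosed at least 24 h before the rest. Confinement ran day −1 to day 3, with outpatient visits on days 4 and 7 and follow-up on day 14. Safety covered vital signs, clinical labs, 12-lead ECG, physical exams, and reported or observed AEs, coded with MedDRA 19.1. Counts are subjects with AEs, % of the safety population. Placebo subjects were pooled.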"}, "[2]": {"system": "dopaminergic neurons treated with MPTP", "conditions": "dose-dependent, ref unpublished data; cited from earlier work"}, "[3]": {"conditions": "2 weeks, up to 1,000 mg/kg/day; cited from earlier work"}}, "note": "“Also recorded” adds a separate entry of the source.", "data": [{"molecule": "Cc1nn(Cc2ccc(Br)cc2)c(C)c1NC(=O)CSc1ccccc1", "note": "[KM-819]", "values": [{"measurement": "Abdominal discomfort, number of subjects (%)", "setting": "[1]; single 30 mg, young", "value": 0}, {"measurement": "Cough, number of subjects (%)", "setting": "[1]; single 30 mg, young", "value": 0}, {"measurement": "Eye swelling, number of subjects (%)", "setting": "[1]; single 30 mg, young", "value": 0}, {"measurement": "Face injury, number of subjects (%)", "setting": "[1]; single 30 mg, young", "value": 0}, {"measurement": "Headache, number of subjects (%)", "setting": "[1]; single 30 mg, young", "value": 0}, {"measurement": "Hot flush, number of subjects (%)", "setting": "[1]; single 30 mg, young", "value": 0}, {"measurement": "Hyperbilirubinemia, number of subjects (%)", "setting": "[1]; single 30 mg, young", "value": 0}, {"measurement": "Hypoesthesia, number of subjects (%)", "setting": "[1]; single 30 mg, young", "value": 0}, {"measurement": "Influenza, number of subjects (%)", "setting": "[1]; single 30 mg, young", "value": 0}, {"measurement": "Pain in extremity, number of subjects (%)", "setting": "[1]; single 30 mg, young", "value": "1 (16.7)"}, {"measurement": "Proteinuria, number of subjects (%)", "setting": "[1]; single 30 mg, young", "value": 0}, {"measurement": "Subjects with any TEAEs, number of subjects (%)", "setting": "[1]; single 30 mg, young", "value": "2 (33.3)"}, {"measurement": "Syncope, number of subjects (%)", "setting": "[1]; single 30 mg, young", "value": "1 (16.7)"}, {"measurement": "Abdominal discomfort, number of subjects (%)", "setting": "[1]; single 100 mg, young", "value": 0}, {"measurement": "Cough, number of subjects (%)", "setting": "[1]; single 100 mg, young", "value": 0}, {"measurement": "Eye swelling, number of subjects (%)", "setting": "[1]; single 100 mg, young", "value": 0}, {"measurement": "Face injury, number of subjects (%)", "setting": "[1]; single 100 mg, young", "value": 0}, {"measurement": "Headache, number of subjects (%)", "setting": "[1]; single 100 mg, young", "value": 0}, {"measurement": "Hot flush, number of subjects (%)", "setting": "[1]; single 100 mg, young", "value": 0}, {"measurement": "Hyperbilirubinemia, number of subjects (%)", "setting": "[1]; single 100 mg, young", "value": "1 (16.7)"}, {"measurement": "Hypoesthesia, number of subjects (%)", "setting": "[1]; single 100 mg, young", "value": "1 (16.7)"}, {"measurement": "Influenza, number of subjects (%)", "setting": "[1]; single 100 mg, young", "value": 0}, {"measurement": "Pain in extremity, number of subjects (%)", "setting": "[1]; single 100 mg, young", "value": 0}, {"measurement": "Proteinuria, number of subjects (%)", "setting": "[1]; single 100 mg, young", "value": "1 (16.7)"}, {"measurement": "Subjects with any TEAEs, number of subjects (%)", "setting": "[1]; single 100 mg, young", "value": "2 (33.3)"}, {"measurement": "Syncope, number of subjects (%)", "setting": "[1]; single 100 mg, young", "value": 0}, {"measurement": "Abdominal discomfort, number of subjects (%)", "setting": "[1]; single 200 mg, elderly", "value": 0}, {"measurement": "Cough, number of subjects (%)", "setting": "[1]; single 200 mg, elderly", "value": 0}, {"measurement": "Eye swelling, number of subjects (%)", "setting": "[1]; single 200 mg, elderly", "value": 0}, {"measurement": "Face injury, number of subjects (%)", "setting": "[1]; single 200 mg, elderly", "value": "1 (16.7)"}, {"measurement": "Headache, number of subjects (%)", "setting": "[1]; single 200 mg, elderly", "value": "2 (33.3)"}, {"measurement": "Hot flush, number of subjects (%)", "setting": "[1]; single 200 mg, elderly", "value": "1 (16.7)"}, {"measurement": "Hyperbilirubinemia, number of subjects (%)", "setting": "[1]; single 200 mg, elderly", "value": 0}, {"measurement": "Hypoesthesia, number of subjects (%)", "setting": "[1]; single 200 mg, elderly", "value": 0}, {"measurement": "Influenza, number of subjects (%)", "setting": "[1]; single 200 mg, elderly", "value": 0}, {"measurement": "Pain in extremity, number of subjects (%)", "setting": "[1]; single 200 mg, elderly", "value": 0}, {"measurement": "Proteinuria, number of subjects (%)", "setting": "[1]; single 200 mg, elderly", "value": 0}, {"measurement": "Subjects with any TEAEs, number of subjects (%)", "setting": "[1]; single 200 mg, elderly", "value": "2 (33.3)"}, {"measurement": "Syncope, number of subjects (%)", "setting": "[1]; single 200 mg, elderly", "value": 0}, {"measurement": "Abdominal discomfort, number of subjects (%)", "setting": "[1]; single 200 mg, young", "value": "1 (16.7)"}, {"measurement": "Cough, number of subjects (%)", "setting": "[1]; single 200 mg, young", "value": 0}, {"measurement": "Eye swelling, number of subjects (%)", "setting": "[1]; single 200 mg, young", "value": 0}, {"measurement": "Face injury, number of subjects (%)", "setting": "[1]; single 200 mg, young", "value": 0}, {"measurement": "Headache, number of subjects (%)", "setting": "[1]; single 200 mg, young", "value": 0}, {"measurement": "Hot flush, number of subjects (%)", "setting": "[1]; single 200 mg, young", "value": 0}, {"measurement": "Hyperbilirubinemia, number of subjects (%)", "setting": "[1]; single 200 mg, young", "value": 0}, {"measurement": "Hypoesthesia, number of subjects (%)", "setting": "[1]; single 200 mg, young", "value": 0}, {"measurement": "Influenza, number of subjects (%)", "setting": "[1]; single 200 mg, young", "value": 0}, {"measurement": "Pain in extremity, number of subjects (%)", "setting": "[1]; single 200 mg, young", "value": 0}, {"measurement": "Proteinuria, number of subjects (%)", "setting": "[1]; single 200 mg, young", "value": 0}, {"measurement": "Subjects with any TEAEs, number of subjects (%)", "setting": "[1]; single 200 mg, young", "value": "1 (16.7)"}, {"measurement": "Syncope, number of subjects (%)", "setting": "[1]; single 200 mg, young", "value": 0}, {"measurement": "Abdominal discomfort, number of subjects (%)", "setting": "[1]; single 400 mg, young", "value": 0}, {"measurement": "Cough, number of subjects (%)", "setting": "[1]; single 400 mg, young", "value": 0}, {"measurement": "Eye swelling, number of subjects (%)", "setting": "[1]; single 400 mg, young", "value": 0}, {"measurement": "Face injury, number of subjects (%)", "setting": "[1]; single 400 mg, young", "value": 0}, {"measurement": "Headache, number of subjects (%)", "setting": "[1]; single 400 mg, young", "value": 0}, {"measurement": "Hot flush, number of subjects (%)", "setting": "[1]; single 400 mg, young", "value": 0}, {"measurement": "Hyperbilirubinemia, number of subjects (%)", "setting": "[1]; single 400 mg, young", "value": 0}, {"measurement": "Hypoesthesia, number of subjects (%)", "setting": "[1]; single 400 mg, young", "value": 0}, {"measurement": "Influenza, number of subjects (%)", "setting": "[1]; single 400 mg, young", "value": 0}, {"measurement": "Pain in extremity, number of subjects (%)", "setting": "[1]; single 400 mg, young", "value": 0}, {"measurement": "Proteinuria, number of subjects (%)", "setting": "[1]; single 400 mg, young", "value": 0}, {"measurement": "Subjects with any TEAEs, number of subjects (%)", "setting": "[1]; single 400 mg, young", "value": 0}, {"measurement": "Syncope, number of subjects (%)", "setting": "[1]; single 400 mg, young", "value": 0}, {"measurement": "overall safety and tolerability", "setting": "[1]; single or multiple doses", "value": "generally well tolerated; also recorded: no remarkable or significant safety concerns; also recorded: safe and well tolerated"}, {"measurement": "protection of dopaminergic neurons", "setting": "[2]", "value": "protect the dopaminergic neurons"}, {"measurement": "adverse effects after repeated administration", "setting": "[3]", "value": "did not show adverse effects"}]}]}
